Measurements as given in ChEMBL document CHEMBL1133451, “Optimization of substituted N-3-benzylimidazoquinazolinone sulfonamides as potent and selective PDE5 inhibitors” (J Med Chem, 2000).

Tests used:
[1] = In vitro selectivity ratio of PDE6 of Bovine retina to human platelet PDE5 was determined
Outline: (§1)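 Scintillation proximity PDE assay at room temperature, read by scintillation counting. Substrates: [³H]cGMP for PDE5 (sonicated human platelet homogenate) and PDE1 (bovine heart, with 1 µM calmodulin and 4 mM calcium). PDE2 (rat kidney cytosol, Mono-Q purified) used [³H]cAMP plus 1 µM nonradioactive cGMP. PDE6 was stripped from bovine rod outer segments and trypsin-activated. Blank subtracted; activity as percent of vehicle; ratio = IC50 other/IC50 PDE5.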

[2] = In vitro selectivity ratio of PDE2 of Rat kidney to human platelet PDE5 was determined; outline: as §1
[3] = In vitro selectivity ratio of Bovine Heart PDE1 to human platelet PDE5 was determined; outline: as §1
[4] = system: cGMP-specific 3',5'-cyclic phosphodiesterase (Oryctolagus cuniculus); assay: Rabbit Corpus Cavernosum functional assay at 30 nM to determine the efficacy of PDE5 inhibition activity.
[5] = molecular target: cGMP-specific 3',5'-cyclic phosphodiesterase (Homo sapiens, UniProt O76074); assay: In vitro inhibitory concentration against human platelet Phosphodiesterase 5 was determined
[6] = Selectivity ratio for Bovine retinal PDE6 and human platelet PDE5; outline: as §1

| Compound | IC50 ratio [1] | IC50 ratio [2] | IC50 ratio [3] | Control relaxation [4] | IC50 [5] | IC50 ratio [6] |
| --- | --- | --- | --- | --- | --- | --- |
| CCCOc1ccc(S(=O)(=O)N2CC[C@@H](N(C)C)C2)cc1-c1nc(O)c2cc3c(cc2n1)ncn3Cc1ccc(Cl)cc1 | 50 | > 10000 | > 10000 | – | 0.52 nM | – |
| CCCOc1ccc(S(=O)(=O)N2CCN(CC)CC2)cc1-c1nc2cc3ncn(Cc4ccccc4Cl)c3cc2c(=O)[nH]1 | – | – | – | – | 1.6 nM | – |
| CCCOc1ccc(S(=O)(=O)N2CCN(CC)CC2)cc1-c1nc2cc3ncn(Cc4ccccc4OC)c3cc2c(=O)[nH]1 | – | – | – | – | 0.62 nM | – |
| CCCOc1ccc(S(N)(=O)=O)cc1-c1nc2cc3ncn(Cc4ccc(F)cc4)c3cc2c(=O)[nH]1 | – | – | – | – | 3.2 nM | – |
| CCCOc1ccc(C(=O)N2CCN(CC)CC2)cc1-c1nc2cc3ncn(Cc4ccc(F)cc4)c3cc2c(=O)[nH]1 | – | – | – | – | 35 nM | – |
| CCCOc1ccc(S(N)(=O)=O)cc1-c1nc(O)c2cc3c(cc2n1)ncn3Cc1ccc(F)cc1 | 20 | > 10000 | > 10000 | 100% | – | – |
| CCCOc1ccc(S(=O)(=O)N2CC[C@@H](N(C)C)C2)cc1-c1nc2cc3ncn(Cc4ccc(F)cc4)c3cc2c(=O)[nH]1 | 70 | > 10000 | > 10000 | 120% | 0.2 nM | – |
| CCCOc1ccc(S(=O)(=O)N2CCN(C)CC2)cc1-c1nc2cc3ncn(Cc4ccc(F)cc4)c3cc2c(=O)[nH]1 | – | – | – | – | 3.3 nM | – |
| CCCOc1ccc(S(=O)(=O)N2CCN(CC)CC2)cc1-c1nc2cc3ncn(Cc4cccc(F)c4)c3cc2c(=O)[nH]1 | – | – | – | – | 1.4 nM | – |
| CCCOc1ccc(C(N)=O)cc1-c1nc(O)c2cc3c(cc2n1)ncn3Cc1ccc(F)cc1 | 60 | > 100000 | > 100000 | 140% | – | – |
| CCCOc1ccc(S(=O)(=O)N2CCN(CC)CC2)cc1-c1nc(O)c2cc3c(cc2n1)ncn3Cc1cccc(OC)c1 | 50 | 7000 | > 10000 | 130% | 1.1 nM | – |
| CCCOc1ccc(C(=O)N2CC[C@@H](N(C)C)C2)cc1-c1nc2cc3ncn(Cc4ccc(F)cc4)c3cc2c(=O)[nH]1 | – | – | – | – | 40 nM | – |

Next, values leading:

| IC50 ratio [1] | IC50 ratio [2] | IC50 ratio [3] | Control relaxation [4] | IC50 [5] | IC50 ratio [6] | Compound |
| --- | --- | --- | --- | --- | --- | --- |
| 40 | > 10000 | > 10000 | 90% | – | – | CCCOc1ccc(S(=O)(=O)N2CCN(CC)CC2)cc1-c1nc(O)c2cc3c(cc2n1)ncn3Cc1ccccc1Cl |
| 30 | > 10000 | > 10000 | 110% | 1.1 nM | – | CCCOc1ccc(S(=O)(=O)N2CC[C@@H](N(C)C)C2)cc1-c1nc(O)c2cc3c(cc2n1)ncn3Cc1ccccc1 |
| 20 | > 10000 | 3400 | 120% | – | – | CCCOc1ccc(S(=O)(=O)N2CCN(C)CC2)cc1-c1nc(O)c2cc3c(cc2n1)ncn3Cc1ccccc1 |
| 50 | > 10000 | > 10000 | 90% | 1.1 nM | – | CCCOc1ccc(S(=O)(=O)N2CCN(CC)CC2)cc1-c1nc(O)c2cc3c(cc2n1)ncn3Cc1ccccc1 |
| – | – | – | – | 27 nM | 3 | CCCOc1ccc(S(=O)(=O)N2CC[C@H](N(C)C)C2)cc1-c1nc(O)c2cc3c(cc2n1)ncn3Cc1ccccc1 |
| 80 | > 10000 | > 10000 | 100% | – | – | CCCOc1ccc(S(=O)(=O)N2CCN(CC)CC2)cc1-c1nc(O)c2cc3c(cc2n1)ncn3Cc1cccc(F)c1 |
| 80 | > 10000 | > 10000 | 100% | 1.7 nM | – | CCCOc1ccc(S(=O)(=O)N2CCN(CC)CC2)cc1-c1nc(O)c2cc3c(cc2n1)ncn3Cc1ccc(F)cc1 |
